Source: ChEMBL document CHEMBL1132996, “Derivatives of (R)-1,11-methyleneaporphine: synthesis, structure, and interactions with G-protein coupled receptors” (J Med Chem, 2000)

Columns and labels:
[1] = target: T1, 5-hydroxytryptamine receptor 1A (Homo sapiens, UniProt P08908)
T1 sequence (P08908 whole entry): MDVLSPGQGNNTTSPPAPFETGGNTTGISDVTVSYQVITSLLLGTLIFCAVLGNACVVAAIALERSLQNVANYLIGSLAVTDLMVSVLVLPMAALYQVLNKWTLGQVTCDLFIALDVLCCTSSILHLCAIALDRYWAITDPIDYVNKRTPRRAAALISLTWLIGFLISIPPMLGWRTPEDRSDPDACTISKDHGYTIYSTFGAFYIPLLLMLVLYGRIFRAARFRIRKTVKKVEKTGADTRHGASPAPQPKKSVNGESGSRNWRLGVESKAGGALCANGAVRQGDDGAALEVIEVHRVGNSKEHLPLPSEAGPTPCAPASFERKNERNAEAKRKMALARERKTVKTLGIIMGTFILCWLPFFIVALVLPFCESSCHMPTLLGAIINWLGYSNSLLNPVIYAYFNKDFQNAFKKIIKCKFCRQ

D(2) dopamine receptor [2] = target: T2, D(2) dopamine receptor (Homo sapiens, UniProt P14416); assay: Binding affinity was measured on cloned Human D2A Receptor which is labeled by [3H]raclopride
[3] = target: T3, 5-hydroxytryptamine receptor 7 (Rattus norvegicus, UniProt P32305); assay: Binding affinity against Rat 5-hydroxytryptamine 7 receptor using [3H]5-HT
D(2) dopamine receptor [4] = target: T2, D(2) dopamine receptor; assay: Displacement of [3H]raclopride from human Dopamine receptor D2A
Summary of the method: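 Cloned human D2A receptor expressed in mouse fibroblast Ltk- cell membranes. Competition against [3H]raclopride binding, following an earlier method. Ki by nonlinear regression, mean ± SE of 2–3 experiments.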

[5] = target: T3, 5-hydroxytryptamine receptor 7; assay: Displacement of [3H]5-HT from over-expressed rat 5-hydroxytryptamine 7 receptor
Summary of the method: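 Cloned rat 5-HT7 receptor in CHO or Sf9 cell membranes, in 50 mM Tris-HCl, 4 mM MgCl2, 1 mM EDTA, pH 7.4; 30-40 pM receptor. Competition against 0.8 nM [3H]5-HT, 60 min at 30 °C. Nonspecific binding defined with 10 μM methiothepin. Filtration, scintillation counting. Ki by nonlinear regression, mean ± SE of 2–3 experiments.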

[6] = target: T1, 5-hydroxytryptamine receptor 1A; assay: Binding affinity was measured on cloned human 5-hydroxytryptamine 1A receptor which is labeled by [3H]8-OH-DPAT
Summary of the method: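 Membranes from CHO cells expressing cloned human 5-HT1A receptor, in 50 mM Tris-HCl, 4 mM MgCl2, pH 7.4; about 40 pM receptor. Competition against 1 nM [3H]8-OH-DPAT, 60 min at 30 °C. Nonspecific binding defined with 10 μM WAY-100635. Filtration, liquid scintillation counting. Ki by nonlinear regression, mean ± SE of 2–3 experiments.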

[7] = target: T4, 5-hydroxytryptamine receptor 1A (Rattus norvegicus, UniProt P19327); assay: Binding affinity was measured on cloned rat 5-hydroxytryptamine 1A receptor which is labeled by [3H]8-OH-DPAT
T4 sequence (P19327 whole entry): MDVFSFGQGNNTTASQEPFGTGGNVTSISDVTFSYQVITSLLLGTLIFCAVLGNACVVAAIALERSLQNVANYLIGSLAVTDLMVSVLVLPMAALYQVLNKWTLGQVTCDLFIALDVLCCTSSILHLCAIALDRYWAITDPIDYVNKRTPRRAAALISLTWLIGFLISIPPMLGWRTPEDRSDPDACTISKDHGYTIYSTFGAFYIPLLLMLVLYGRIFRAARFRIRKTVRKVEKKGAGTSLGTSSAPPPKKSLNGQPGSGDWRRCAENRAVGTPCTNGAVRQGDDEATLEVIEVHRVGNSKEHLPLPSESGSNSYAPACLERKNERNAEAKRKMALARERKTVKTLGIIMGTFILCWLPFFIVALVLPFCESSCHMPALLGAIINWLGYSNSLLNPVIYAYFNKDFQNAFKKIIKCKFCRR

T2 sequence (P14416 whole entry): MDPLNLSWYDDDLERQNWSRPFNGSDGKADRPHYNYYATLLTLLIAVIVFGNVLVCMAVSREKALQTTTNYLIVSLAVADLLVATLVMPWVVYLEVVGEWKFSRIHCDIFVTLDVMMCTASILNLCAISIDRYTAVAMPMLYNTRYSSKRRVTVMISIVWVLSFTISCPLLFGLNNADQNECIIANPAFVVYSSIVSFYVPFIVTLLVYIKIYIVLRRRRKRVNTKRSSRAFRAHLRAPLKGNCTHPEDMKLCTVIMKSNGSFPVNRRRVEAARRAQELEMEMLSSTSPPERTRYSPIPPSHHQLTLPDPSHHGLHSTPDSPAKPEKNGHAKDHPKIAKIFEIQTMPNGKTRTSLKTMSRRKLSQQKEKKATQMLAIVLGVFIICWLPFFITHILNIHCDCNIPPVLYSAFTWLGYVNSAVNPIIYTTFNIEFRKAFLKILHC
T3 sequence (P32305 whole entry): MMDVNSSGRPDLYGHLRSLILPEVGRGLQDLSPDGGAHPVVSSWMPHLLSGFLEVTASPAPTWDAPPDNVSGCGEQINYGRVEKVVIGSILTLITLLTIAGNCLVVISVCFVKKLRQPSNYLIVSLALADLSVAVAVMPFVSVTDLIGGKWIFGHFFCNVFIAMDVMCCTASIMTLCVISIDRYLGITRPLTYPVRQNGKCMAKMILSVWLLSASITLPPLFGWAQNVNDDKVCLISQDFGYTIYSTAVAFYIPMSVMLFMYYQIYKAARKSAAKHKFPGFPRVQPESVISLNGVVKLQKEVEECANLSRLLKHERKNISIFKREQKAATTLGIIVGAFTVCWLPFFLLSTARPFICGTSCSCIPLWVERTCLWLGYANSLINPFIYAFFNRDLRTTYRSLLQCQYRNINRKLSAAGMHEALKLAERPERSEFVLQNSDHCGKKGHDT

Row | SMILES | Ki [1] [nM] | Ki (D(2) dopamine receptor [2]) [nM] | Ki [3] [nM] | Ki (D(2) dopamine receptor [4]) [nM] | Ki [5] [nM] | Ki [6] [nM] | Ki [7] [nM]
1 | C[C@@H]1c2cccc3c2-c2c1ccc1c2[C@@H](C3)N(C)CC1 | 5.05 | 19.4 | 3.36 | – | – | – | –
2 | CC(=O)N[C@@H]1c2cccc3c2-c2c1ccc1c2[C@@H](C3)N(C)CC1 | – | – | – | 3650 | 538 | 204 | –
3 | CCCN(CCC)[C@H]1CCc2c(F)ccc(O)c2C1 | 87 | 3760 | 3180 | – | – | – | –
4 | NCCc1c[nH]c2ccc(C(N)=O)cc12 | – | – | 0.029 | – | – | – | –
5 | CN1CCc2ccc3c4c2[C@H]1Cc1cccc(c1-4)[C@H]3O | – | – | – | 23.8 | 13.5 | – | 31
6 | CO[C@@]1(C)c2cccc3c2-c2c1ccc1c2[C@@H](C3)N(C)CC1 | – | – | – | 71 | 1.1 | 16.9 | –
7 | CN1CCc2ccc3c4c2[C@H]1Cc1cccc(c1-4)C3=O | – | – | – | 317 | 291 | – | 140
8 | CCO[C@@]1(CC)c2cccc3c2-c2c1ccc1c2[C@@H](C3)N(C)CC1 | – | – | – | 24.5 | 3.05 | 19.1 | –
9 | CC(=O)N[C@H]1c2cccc3c2-c2c1ccc1c2[C@@H](C3)N(C)CC1 | – | – | – | 7980 | 1320 | 716 | –
10 | CN1CCc2ccc3c4c2[C@H]1Cc1cccc(c1-4)[C@@]3(C)O | – | – | – | 182 | 27.7 | – | 315
11 | C[C@H]1c2cccc3c2-c2c1ccc1c2[C@@H](C3)N(C)CC1 | 31.1 | 39.2 | 5.6 | – | – | – | –
12 | CN1CCc2ccc3c4c2[C@H]1Cc1cccc(c1-4)[C@]3(C)O | – | – | – | 26 | 4.3 | – | 61.5
13 | CN1CCc2ccc3c4c2[C@H]1Cc1cccc(c1-4)[C@@H]3O | – | – | – | 215 | 103 | – | 1210
14 | Cc1cccc2c1-c1cccc3c1[C@@H](C2)N(C)CC3 | 14.4 | – | 38.3 | – | – | – | –
15 | CCCN(CCC)[C@@H]1CCc2cccc(O)c2C1 | – | – | 8.81 | – | – | – | –
16 | CN1CCc2ccc3c4c2[C@H]1Cc1cccc(c1-4)[C@H]3N | – | – | – | 261 | 13.4 | 142 | –
17 | CCO[C@]1(CC)c2cccc3c2-c2c1ccc1c2[C@@H](C3)N(C)CC1 | – | – | – | 70.8 | 25.7 | 1.84 | –
18 | CN1CCc2cccc3c2[C@H]1Cc1ccc(O)c(O)c1-3 [APOMORPHINE] | – | – | 188 | – | – | – | –
19 | CN1CCc2ccc3c4c2[C@H]1Cc1cccc(c1-4)C3 | 40.7 | 83.2 | 6.9 | – | – | – | –
20 | CN1CCc2ccc3c4c2[C@H]1Cc1cccc(c1-4)[C@@H]3N | – | – | – | – | 18 | 355 | –
21 | CO[C@]1(C)c2cccc3c2-c2c1ccc1c2[C@@H](C3)N(C)CC1 | – | – | – | 7.1 | 1.1 | 17.3 | –
